According to ChEMBL document CHEMBL4229344 (Eur J Med Chem, 2018):

Legend:
[1] = test system: Tyrosine-protein kinase ABL1 (Homo sapiens), P00519 [Q252H]; test: Binding affinity to human non-phosphorylated ABL1 Q252H mutant (S229 to K512 residues) expressed in mammalian expression system assessed as residual binding level at 1 uM by Kinomescan method relative to control
Method in brief: (§1)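 Kinome-wide single-concentration binding screen (KINOMEscan) at 1 μM against a panel of 468 purified kinases and mutants. Read-out is relative binding of each kinase compared with control. Selectivity across the panel was summarised as an S(10) score.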

[2] = biological target: Casein kinase I isoform alpha-like (Homo sapiens) (UniProt Q8N752); test: Binding affinity to wild-type human full length CSNK1A1L (M1 to N337 residues) expressed in bacterial expression system assessed as residual binding level at 1 uM by Kinomescan method relative to control
Method in brief: (§2)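 Single-concentration (1 μM) competition-binding screen run by KINOMEscan against a panel of 468 purified kinases and mutants. The read-out is the relative binding activity of the test compound to each kinase.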

[3] = biological target: Death-associated protein kinase 3 (Homo sapiens) (UniProt O43293); test: Binding affinity to wild-type human partial length DAPK3 (M1 to A277 residues) expressed in bacterial expression system assessed as residual binding level at 1 uM by Kinomescan method relative to control
[4] = biological target: Protein kinase C delta type (Homo sapiens) (UniProt Q05655); test: Binding affinity to wild-type human partial length PRKCD (Q328 to D676 residues) expressed in bacterial expression system assessed as residual binding level at 1 uM by Kinomescan method relative to control
Method in brief: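 KINOMEscan competition binding against a panel of 468 purified kinases/mutants, compound tested at 1 μM; readout is relative binding activity versus control.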

[5] = biological target: Tyrosine-protein kinase Lyn (Homo sapiens) (UniProt P07948); test: Binding affinity to wild-type human partial length LYN (C219 to Q511 residues) expressed in bacterial expression system assessed as residual binding level at 1 uM by Kinomescan method relative to control
[6] = test system: Receptor-type tyrosine-protein kinase FLT3 (Homo sapiens), P36888 [UNDEFINED MUTATION]; test: Binding affinity to human partial length FLT3 ITD/D835V double mutant expressed in bacterial expression system assessed as residual binding level at 1 uM by Kinomescan method relative to control; method in brief: as §1
[7] = test system: Tyrosine-protein kinase ABL1 (Homo sapiens), P00519 [M351T]; test: Binding affinity to human phosphorylated ABL1 M351T mutant (S229 to K512 residues) expressed in mammalian expression system assessed as residual binding level at 1 uM by Kinomescan method relative to control; method in brief: as §2
[8] = biological target: Leucine-rich repeat serine/threonine-protein kinase 2 (Homo sapiens) (UniProt Q5S007); test: Binding affinity to wild-type human partial length LRRK2 (H970 to E2527 residues) expressed in mammalian expression system assessed as residual binding level at 1 uM by Kinomescan method relative to control
[9] = biological target: Serine/threonine-protein kinase 32C (Homo sapiens) (UniProt Q86UX6); test: Binding affinity to wild-type human partial length YANK3 (M68 to G486 residues) expressed in bacterial expression system assessed as residual binding level at 1 uM by Kinomescan method relative to control
[10] = biological target: Cyclin-dependent kinase 7 (Homo sapiens) (UniProt P50613); test: Binding affinity to wild-type human full length CDK7 (M1 to L344 residues) expressed in mammalian expression system assessed as residual binding level at 1 uM by Kinomescan method relative to control
Method in brief: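 KINOMEscan competition binding against 468 purified kinases/mutants, test compound at 1 µM; residual binding relative to control.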

[11] = biological target: Mitogen-activated protein kinase 3 (Homo sapiens) (UniProt P27361); test: Binding affinity to wild-type human full length ERK1 (M1 to P379 residues) expressed in bacterial expression system assessed as residual binding level at 1 uM by Kinomescan method relative to control; method in brief: as §2
[12] = test system: Phosphatidylinositol 4,5-bisphosphate 3-kinase catalytic subunit alpha isoform (Homo sapiens), P42336 [E545A]; test: Binding affinity to human partial length PIK3CA E545A mutant (R108 to N1068 residues) expressed in mammalian expression system assessed as residual binding level at 1 uM by Kinomescan method relative to control; method in brief: as §1
[13] = biological target: Serine/threonine-protein kinase DCLK3 (Homo sapiens) (UniProt Q9C098); test: Binding affinity to wild-type human partial length DCAMKL3 (E140 to V628 residues) expressed in bacterial expression system assessed as residual binding level at 1 uM by Kinomescan method relative to control
Method in brief: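 Kinome-wide competition binding screen against a panel of 468 purified kinases/mutants, with the test compound at a single concentration of 1 μM. Read-out is the relative binding activity of each kinase in the presence of compound.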

[14] = biological target: Mitogen-activated protein kinase kinase kinase 19 (Homo sapiens) (UniProt Q56UN5); test: Binding affinity to wild-type human partial length YSK4 (T1019 to H1328 residues) expressed in mammalian expression system assessed as residual binding level at 1 uM by Kinomescan method relative to control
[15] = biological target: Tyrosine-protein kinase TXK (Homo sapiens) (UniProt P42681); test: Binding affinity to wild-type human partial length TXK (L238 to W527 residues) expressed in bacterial expression system assessed as residual binding level at 1 uM by Kinomescan method relative to control
[16] = biological target: TGF-beta receptor type-1 (Homo sapiens) (UniProt P36897); test: Binding affinity to wild-type human partial length TGFBR1 (D179 to M503 residues) expressed in bacterial expression system assessed as residual binding level at 1 uM by Kinomescan method relative to control
[17] = biological target: Serine/threonine-protein kinase N2 (Homo sapiens) (UniProt Q16513); test: Binding affinity to wild-type human partial length PKN2 (E634 to C984 residues) expressed in bacterial expression system assessed as residual binding level at 1 uM by Kinomescan method relative to control
[18] = test system: Proto-oncogene tyrosine-protein kinase receptor Ret (Homo sapiens), P07949 [V804L]; test: Binding affinity to human partial length RET V804L mutant (E713 to D1014 residues) expressed in bacterial expression system assessed as residual binding level at 1 uM by Kinomescan method relative to control; method in brief: as §1
[19] = AUC (0 to t) in Sprague-Dawley rat at 10 mg/kg, po; assay type: ADME, organism-based; conditions: in vivo
Method in brief: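 Male Sprague-Dawley rats (6–8 weeks) fasted overnight, dosed IV or orally; compound dissolved in 5% DMSO/40% PEG400/55% saline (dosing solution 1 mg/mL). Blood (~0.2 mL) from jugular vein into heparin; IV sampling 1 min–8 h, oral 5 min–24 h. Plasma separated by centrifugation at 2–8 °C, stored at −80 °C until analysis.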

[20] = biological target: Serine/threonine-protein kinase Nek5 (Homo sapiens) (UniProt Q6P3R8); test: Binding affinity to wild-type human partial length NEK5 (M1 to M279 residues) expressed in bacterial expression system assessed as residual binding level at 1 uM by Kinomescan method relative to control
[21] = biological target: Insulin receptor-related protein (Homo sapiens) (UniProt P14616); test: Binding affinity to wild-type human partial length INSRR (R950 to E1278 residues) expressed in bacterial expression system assessed as residual binding level at 1 uM by Kinomescan method relative to control

Tyrosine-protein kinase Lyn (Homo sapiens), sequence (P07948 2-512 limits assumed): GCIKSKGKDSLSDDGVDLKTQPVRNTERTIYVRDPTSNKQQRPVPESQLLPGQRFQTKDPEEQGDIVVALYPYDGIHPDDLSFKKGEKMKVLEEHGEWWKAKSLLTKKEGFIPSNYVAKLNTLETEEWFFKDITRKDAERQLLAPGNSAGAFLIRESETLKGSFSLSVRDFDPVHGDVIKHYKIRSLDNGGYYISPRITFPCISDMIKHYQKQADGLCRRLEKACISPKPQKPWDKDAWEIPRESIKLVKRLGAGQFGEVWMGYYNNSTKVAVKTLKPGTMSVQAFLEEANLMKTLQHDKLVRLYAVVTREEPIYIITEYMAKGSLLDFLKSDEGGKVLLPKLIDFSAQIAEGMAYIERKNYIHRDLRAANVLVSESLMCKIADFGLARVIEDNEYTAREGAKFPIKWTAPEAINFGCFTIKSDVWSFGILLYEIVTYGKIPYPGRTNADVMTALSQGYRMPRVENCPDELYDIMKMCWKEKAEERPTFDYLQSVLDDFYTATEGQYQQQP
Receptor-type tyrosine-protein kinase FLT3 (Homo sapiens), P36888 [UNDEFINED MUTATION], sequence (P36888 whole entry, looked up, stated change not applied, the tested form may be a part): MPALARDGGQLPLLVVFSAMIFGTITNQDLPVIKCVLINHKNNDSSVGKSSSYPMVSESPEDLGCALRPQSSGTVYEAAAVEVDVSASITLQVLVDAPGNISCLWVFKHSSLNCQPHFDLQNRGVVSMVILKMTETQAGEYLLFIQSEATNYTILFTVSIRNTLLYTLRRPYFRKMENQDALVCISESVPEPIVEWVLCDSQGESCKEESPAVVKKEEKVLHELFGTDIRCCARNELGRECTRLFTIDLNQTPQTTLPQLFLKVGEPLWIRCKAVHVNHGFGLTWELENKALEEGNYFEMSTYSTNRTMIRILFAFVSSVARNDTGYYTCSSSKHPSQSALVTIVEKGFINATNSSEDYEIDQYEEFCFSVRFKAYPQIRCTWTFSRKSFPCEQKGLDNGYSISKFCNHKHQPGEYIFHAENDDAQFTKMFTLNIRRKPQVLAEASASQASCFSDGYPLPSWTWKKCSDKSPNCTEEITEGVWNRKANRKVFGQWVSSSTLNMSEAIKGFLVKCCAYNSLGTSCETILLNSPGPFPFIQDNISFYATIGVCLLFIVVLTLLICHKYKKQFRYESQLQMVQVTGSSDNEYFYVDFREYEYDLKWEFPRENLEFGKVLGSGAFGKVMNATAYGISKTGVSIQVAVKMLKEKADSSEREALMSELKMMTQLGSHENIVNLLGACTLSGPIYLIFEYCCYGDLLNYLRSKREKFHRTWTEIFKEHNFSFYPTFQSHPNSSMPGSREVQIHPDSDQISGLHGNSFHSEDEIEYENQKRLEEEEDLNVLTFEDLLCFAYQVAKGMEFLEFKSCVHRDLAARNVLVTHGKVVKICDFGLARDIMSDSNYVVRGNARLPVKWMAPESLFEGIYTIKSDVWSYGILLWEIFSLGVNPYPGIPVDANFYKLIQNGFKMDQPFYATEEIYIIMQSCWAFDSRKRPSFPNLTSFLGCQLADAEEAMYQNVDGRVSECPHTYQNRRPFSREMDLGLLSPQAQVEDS
Serine/threonine-protein kinase DCLK3 (Homo sapiens), sequence (Q9C098 whole entry, the tested form may be a part): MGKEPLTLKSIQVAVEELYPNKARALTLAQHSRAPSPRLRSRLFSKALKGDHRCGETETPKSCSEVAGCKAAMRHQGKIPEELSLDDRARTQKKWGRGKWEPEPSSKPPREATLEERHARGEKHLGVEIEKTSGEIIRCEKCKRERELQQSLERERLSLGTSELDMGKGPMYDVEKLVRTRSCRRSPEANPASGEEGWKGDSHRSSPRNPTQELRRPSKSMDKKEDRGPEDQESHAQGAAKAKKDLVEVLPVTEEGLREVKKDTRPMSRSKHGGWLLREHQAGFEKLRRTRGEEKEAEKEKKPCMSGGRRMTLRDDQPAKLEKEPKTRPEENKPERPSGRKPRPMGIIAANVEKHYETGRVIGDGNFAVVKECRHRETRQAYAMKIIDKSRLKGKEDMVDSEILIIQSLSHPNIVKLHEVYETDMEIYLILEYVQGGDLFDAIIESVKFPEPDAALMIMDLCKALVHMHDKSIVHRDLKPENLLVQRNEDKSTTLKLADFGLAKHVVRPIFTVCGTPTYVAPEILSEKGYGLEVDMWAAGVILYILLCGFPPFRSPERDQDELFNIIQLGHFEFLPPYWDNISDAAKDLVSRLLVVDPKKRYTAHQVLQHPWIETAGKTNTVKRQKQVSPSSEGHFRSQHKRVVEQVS
Protein kinase C delta type (Homo sapiens), sequence (Q05655 whole entry, looked up, the tested form may be a part): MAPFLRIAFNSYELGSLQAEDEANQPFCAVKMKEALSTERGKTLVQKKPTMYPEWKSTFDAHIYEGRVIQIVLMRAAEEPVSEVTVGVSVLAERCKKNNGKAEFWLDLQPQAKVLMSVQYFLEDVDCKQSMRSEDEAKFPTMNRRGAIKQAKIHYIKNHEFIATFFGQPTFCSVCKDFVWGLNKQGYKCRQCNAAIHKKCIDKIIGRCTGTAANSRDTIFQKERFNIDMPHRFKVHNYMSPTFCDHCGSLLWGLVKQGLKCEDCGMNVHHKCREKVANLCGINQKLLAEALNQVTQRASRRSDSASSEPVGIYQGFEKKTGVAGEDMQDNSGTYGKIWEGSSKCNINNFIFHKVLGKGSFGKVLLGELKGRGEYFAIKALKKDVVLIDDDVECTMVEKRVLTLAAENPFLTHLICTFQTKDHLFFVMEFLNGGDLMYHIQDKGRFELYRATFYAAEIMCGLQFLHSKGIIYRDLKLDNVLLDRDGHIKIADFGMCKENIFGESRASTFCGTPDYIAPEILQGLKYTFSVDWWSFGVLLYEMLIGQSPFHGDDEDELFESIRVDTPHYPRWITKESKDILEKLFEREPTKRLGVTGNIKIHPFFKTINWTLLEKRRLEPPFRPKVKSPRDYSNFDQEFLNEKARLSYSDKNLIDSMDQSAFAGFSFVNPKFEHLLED
Proto-oncogene tyrosine-protein kinase receptor Ret (Homo sapiens), P07949 [V804L], sequence (P07949 whole entry V804L, the tested form may be a part): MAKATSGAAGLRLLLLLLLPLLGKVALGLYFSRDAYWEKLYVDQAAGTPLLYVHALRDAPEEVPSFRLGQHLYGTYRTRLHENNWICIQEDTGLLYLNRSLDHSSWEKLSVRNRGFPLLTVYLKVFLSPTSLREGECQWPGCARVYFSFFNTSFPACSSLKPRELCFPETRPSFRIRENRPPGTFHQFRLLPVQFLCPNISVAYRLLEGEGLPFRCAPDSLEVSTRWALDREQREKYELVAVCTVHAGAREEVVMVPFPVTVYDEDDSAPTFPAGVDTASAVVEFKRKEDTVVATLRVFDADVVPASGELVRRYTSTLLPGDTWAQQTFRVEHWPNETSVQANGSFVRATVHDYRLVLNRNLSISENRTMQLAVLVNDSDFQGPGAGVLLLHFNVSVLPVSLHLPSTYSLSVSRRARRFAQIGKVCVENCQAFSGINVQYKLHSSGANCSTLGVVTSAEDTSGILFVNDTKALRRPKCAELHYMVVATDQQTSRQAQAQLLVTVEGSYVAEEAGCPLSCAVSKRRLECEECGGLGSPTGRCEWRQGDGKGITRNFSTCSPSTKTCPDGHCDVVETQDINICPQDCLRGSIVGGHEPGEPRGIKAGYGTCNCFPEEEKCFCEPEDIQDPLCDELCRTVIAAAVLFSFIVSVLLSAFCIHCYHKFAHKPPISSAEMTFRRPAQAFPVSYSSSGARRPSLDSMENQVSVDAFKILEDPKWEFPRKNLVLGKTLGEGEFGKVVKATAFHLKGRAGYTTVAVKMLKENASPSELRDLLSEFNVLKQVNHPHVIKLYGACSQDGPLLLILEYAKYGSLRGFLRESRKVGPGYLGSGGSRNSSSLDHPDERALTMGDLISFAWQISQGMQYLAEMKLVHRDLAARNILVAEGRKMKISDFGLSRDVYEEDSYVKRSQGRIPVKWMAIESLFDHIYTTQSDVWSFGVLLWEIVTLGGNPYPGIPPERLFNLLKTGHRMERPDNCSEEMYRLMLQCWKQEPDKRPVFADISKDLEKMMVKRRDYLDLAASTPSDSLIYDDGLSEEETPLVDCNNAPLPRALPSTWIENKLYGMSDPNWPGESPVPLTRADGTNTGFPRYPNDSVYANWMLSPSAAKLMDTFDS
Serine/threonine-protein kinase Nek5 (Homo sapiens), sequence (Q6P3R8 whole entry, the tested form may be a part): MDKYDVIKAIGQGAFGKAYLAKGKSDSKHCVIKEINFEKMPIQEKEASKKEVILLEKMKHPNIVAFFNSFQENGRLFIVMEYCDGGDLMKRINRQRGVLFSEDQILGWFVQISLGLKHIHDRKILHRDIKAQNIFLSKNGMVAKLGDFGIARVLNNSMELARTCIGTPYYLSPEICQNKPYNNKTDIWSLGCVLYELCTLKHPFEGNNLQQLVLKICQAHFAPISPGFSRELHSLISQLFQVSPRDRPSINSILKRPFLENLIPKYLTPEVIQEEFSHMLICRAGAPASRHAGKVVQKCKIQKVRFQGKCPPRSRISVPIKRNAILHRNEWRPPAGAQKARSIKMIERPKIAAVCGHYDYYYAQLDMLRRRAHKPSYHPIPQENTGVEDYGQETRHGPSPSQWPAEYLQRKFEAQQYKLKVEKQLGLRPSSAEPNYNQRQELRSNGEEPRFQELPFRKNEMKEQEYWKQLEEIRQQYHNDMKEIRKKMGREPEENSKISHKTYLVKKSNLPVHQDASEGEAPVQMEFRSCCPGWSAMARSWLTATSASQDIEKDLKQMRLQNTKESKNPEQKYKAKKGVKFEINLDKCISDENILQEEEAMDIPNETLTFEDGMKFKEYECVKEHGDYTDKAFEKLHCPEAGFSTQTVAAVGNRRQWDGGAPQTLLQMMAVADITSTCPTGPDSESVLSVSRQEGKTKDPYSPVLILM
Mitogen-activated protein kinase 3 (Homo sapiens), sequence (P27361 whole entry, the tested form may be a part, canonical isoform): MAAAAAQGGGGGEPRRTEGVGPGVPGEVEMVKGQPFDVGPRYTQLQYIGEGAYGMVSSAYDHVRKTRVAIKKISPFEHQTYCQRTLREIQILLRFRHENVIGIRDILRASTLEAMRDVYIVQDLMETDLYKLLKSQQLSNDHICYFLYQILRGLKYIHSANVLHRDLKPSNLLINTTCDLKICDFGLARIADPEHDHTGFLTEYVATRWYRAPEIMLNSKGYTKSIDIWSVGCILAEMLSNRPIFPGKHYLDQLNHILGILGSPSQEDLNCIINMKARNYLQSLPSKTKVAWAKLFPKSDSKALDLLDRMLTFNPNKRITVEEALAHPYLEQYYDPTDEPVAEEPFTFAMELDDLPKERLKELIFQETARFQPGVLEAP

Cc1ccc(NC(=O)c2ccc(CN(CCN(C)C)C(=O)c3cccnc3)cc2)cc1Nc1nccc(-c2cccnc2)n1
Activity [1]: 23%
Activity [2]: 93%
Activity [3]: 93%
Activity [4]: 87%
Activity [5]: 97%
Activity [6]: 98%
Activity [7]: 77%
Activity [8]: 100%
Activity [9]: 96%
Activity [10]: 91%
Activity [11]: 95%
Activity [12]: 63%
Activity [13]: 89%
Activity [14]: 96%
Activity [15]: 100%
Activity [16]: 100%
Activity [17]: 96%
Activity [18]: 97%
AUC(0-t) [19]: 103 ng·h/mL
Activity [20]: 99%
Activity [21]: 96%
